Data set [1] relates to Mus musculus. The data set can be described thus: Analgesic effect in mouse assessed as elevation in latency response at 1 mg/kg measured after 5 mins by hot plate test. The class given is functional, organism-based. For orientation: In hot-plate and tail-flick tests a longer latency is read as antinociception.
For data set [2], the target named is T1, Cannabinoid receptor 1 (Homo sapiens, UniProt P21554). Kind of data set: Displacement of [3H]CP,55-940 from recombinant human CB1 receptor expressed in HEK293 EBNA cell membranes at 40 uM after 90 mins by microbeta scintillation counting method relative to control. In outline:
(§1)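 Competition binding with [³H]-CP55,940 on human CB₁R or CB₂R transfected into HEK293 EBNA cells; each compound screened once at 40 µM for percent displacement of radioligand.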
Background: Loss of bound radioactivity is the signal in a displacement assay; it reports binding, not function.

Data set [3] addresses T1, Cannabinoid receptor 1. Kind of data set: Displacement of [3H]CP,55-940 from recombinant human CB1 receptor expressed in HEK293 EBNA cell membranes after 90 mins by microbeta scintillation counting method.
Data set [4] addresses T2, Cannabinoid receptor 2 (Homo sapiens, UniProt P34972). Kind of data set: Displacement of [3H]CP,55-940 from recombinant human CB2 receptor expressed in HEK293 EBNA cell membranes at 40 uM after 90 mins by microbeta scintillation counting method relative to control. In outline:
as §1

The target in data set [5] is T2, Cannabinoid receptor 2. The data set can be described thus: Displacement of [3H]CP,55-940 from recombinant human CB2 receptor expressed in HEK293 EBNA cell membranes after 90 mins by microbeta scintillation counting method.
Data set [6] addresses T1, Cannabinoid receptor 1. Kind of data set: Antagonist activity at human CB1 receptor expressed in CHO cell membranes assessed as reduction in GTPgammaS binding after 30 mins by microbeta counting method. The class given is functional, cell-based. A general note: Binding of GTPγS marks nucleotide exchange on a G protein.
In data set [7] the test system is Mus musculus. The data set can be described thus: Reversal of delta9-THC-induced analgesic effect in mouse assessed as reduction in delta9-THC-induced elevation in latency response at 2.5 mg/kg measured after 5 mins by hot plate test. The class given is organism-based. The note with it: in vivo. In outline:
(§2)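 Hot-plate test in mice, read as latency to respond to the painful stimulus. Test agent at 2.5 mg/kg was given alone or with the cannabinoid agonist Δ9-THC at 5 mg/kg. […] 7-9 mice per group; means SEM; one-way ANOVA with Student-Newman-Keuls test.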

Data set [8] deals with Mus musculus. The data set can be described thus: Analgesic effect in mouse assessed as elevation in latency response at 2.5 mg/kg measured after 5 mins by hot plate test. The class given is functional, organism-based. An outline of the steps: as §2

A word on the inhibition: it is the relative decrease from the control value, in per cent. By Ki is commonly meant a measure of affinity in units of concentration, obtained from inhibition or displacement. What is called IC50 is the concentration that inhibits the measured activity by half.

Active and inactive are the calls of the source. The rule behind the calls is not given here. Bounds are passed on as bounds.

T2 sequence (P34972 whole entry): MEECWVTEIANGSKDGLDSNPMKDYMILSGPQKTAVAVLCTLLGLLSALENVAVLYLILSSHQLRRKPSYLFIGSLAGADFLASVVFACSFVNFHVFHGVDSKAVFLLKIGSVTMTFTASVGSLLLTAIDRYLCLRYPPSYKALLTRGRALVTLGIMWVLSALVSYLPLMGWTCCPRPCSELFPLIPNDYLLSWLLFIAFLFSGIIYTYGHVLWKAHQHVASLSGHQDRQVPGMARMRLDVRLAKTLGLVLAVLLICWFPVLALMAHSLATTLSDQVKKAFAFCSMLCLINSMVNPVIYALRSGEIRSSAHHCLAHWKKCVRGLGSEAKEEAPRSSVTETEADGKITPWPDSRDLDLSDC
T1 sequence (P21554 whole entry): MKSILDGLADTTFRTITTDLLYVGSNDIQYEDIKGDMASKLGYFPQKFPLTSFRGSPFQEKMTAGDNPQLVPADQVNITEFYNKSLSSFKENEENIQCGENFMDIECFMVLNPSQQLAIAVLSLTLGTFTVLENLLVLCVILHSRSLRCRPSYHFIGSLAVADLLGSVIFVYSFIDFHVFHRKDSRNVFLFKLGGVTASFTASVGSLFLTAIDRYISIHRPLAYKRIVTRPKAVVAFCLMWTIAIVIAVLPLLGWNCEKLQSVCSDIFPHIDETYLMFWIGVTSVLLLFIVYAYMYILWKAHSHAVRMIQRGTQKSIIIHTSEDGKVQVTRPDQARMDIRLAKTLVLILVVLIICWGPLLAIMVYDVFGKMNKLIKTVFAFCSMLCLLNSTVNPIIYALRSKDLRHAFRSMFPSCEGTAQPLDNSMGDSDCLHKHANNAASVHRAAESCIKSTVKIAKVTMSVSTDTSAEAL

Consider `Cc1c(C(=O)NN2CCCCC2)nn(-c2ccc(Cl)cc2Cl)c1-c1ccc(Cl)cc1`, for which the result in the data set on Mus musculus [1] was inactive.

Turning to `Cc1ccc(Cn2nc(-c3ccc(C)cc3)cc(SNC3CCCCCC3)c2=O)cc1`, the inhibition result at Cannabinoid receptor 1 [2] and at Cannabinoid receptor 2 [4] was “inactive” each time. Besides, the Ki at Cannabinoid receptor 1 [3] (read-out: Ki) and at Cannabinoid receptor 2 [5] (read-out: Ki) was over 40000 nM throughout.

Take `Cc1ccc(-c2cc(SNCC34CC5CC(CC(C5)C3)C4)nnc2-c2ccc(C)cc2)cc1`: the inhibition at Cannabinoid receptor 1 [2] was over 70%; at Cannabinoid receptor 2 [4], under 70%. Further, the values for the Ki at Cannabinoid receptor 1 [3] (read-out: Ki) and on Cannabinoid receptor 2 [5] (read-out: Ki) were 857 nM and over 40000 nM, respectively.

`Cc1ccc(-c2cc(SNC3CC(C)CCC3C(C)C)nnc2-c2ccc(C)cc2)cc1` (centres undefined): the inhibition at Cannabinoid receptor 1 [2] is over 70%; at Cannabinoid receptor 2 [4], under 70%. Also, the values for the inhibition constant (Ki) at Cannabinoid receptor 1 [3] (read-out: Ki) and at Cannabinoid receptor 2 [5] (read-out: Ki) were 708 nM and over 40000 nM, respectively.

For the molecule `Cc1ccc(-c2cc(S(=O)(=O)NC3CC4CC(C3C)C4(C)C)nnc2-c2ccc(C)cc2)cc1` (centres undefined), the inhibition on Cannabinoid receptor 1 [2] is over 70%; at Cannabinoid receptor 2 [4], under 70%. Further, the Ki at Cannabinoid receptor 1 [3] (read-out: Ki) is 73.2 nM; at Cannabinoid receptor 2 [5] (read-out: Ki) it was over 40000 nM. In addition, the IC50 on Cannabinoid receptor 1 [6] amounted to 550 nM.

Turning to `Cc1ccc(-c2cc(SNC3CCCC3)nnc2-c2ccc(C)cc2)cc1`, the inhibition on Cannabinoid receptor 1 [2] was over 70%; on Cannabinoid receptor 2 [4], under 70%. Moreover, the inhibition constant (Ki) on Cannabinoid receptor 1 [3] (read-out: Ki) was 724 nM; at Cannabinoid receptor 2 [5] (read-out: Ki), over 40000 nM.

On to `Cc1ccc(-c2cc(S(=O)(=O)NC3CCCCC3)nnc2-c2ccc(C)cc2)cc1`, for which the figures for the inhibition on Cannabinoid receptor 1 [2] and at Cannabinoid receptor 2 [4] were over 70% and under 70%, respectively. The figures for the inhibition constant (Ki) at Cannabinoid receptor 1 [3] (read-out: Ki) and on Cannabinoid receptor 2 [5] (read-out: Ki) were 3600 nM and over 40000 nM, respectively.

On to `Cc1ccc(-c2cc(S(=O)(=O)NC3CCCCCC3)nnc2-c2ccc(C)cc2)cc1`, for which the results for the inhibition on Cannabinoid receptor 1 [2] and at Cannabinoid receptor 2 [4] were over 70% and under 70%, respectively. The values for the Ki on Cannabinoid receptor 1 [3] (read-out: Ki) and at Cannabinoid receptor 2 [5] (read-out: Ki) were 800 nM and over 40000 nM, respectively.

On to `Cc1ccc(-c2cc(SNC3CCCCCC3)nnc2-c2ccc(C)cc2)cc1`, for which the inhibition at Cannabinoid receptor 1 [2] was over 70%; at Cannabinoid receptor 2 [4], under 70%. Moreover, the inhibition constant Ki at Cannabinoid receptor 1 [3] (read-out: Ki) is 609 nM; on Cannabinoid receptor 2 [5] (read-out: Ki), over 40000 nM.

Consider `Cc1ccc(Cn2nc(-c3ccc(C)cc3)cc(S(=O)(=O)NC3CCCCCC3)c2=O)cc1`, for which the inhibition at Cannabinoid receptor 1 [2] was over 70%; on Cannabinoid receptor 2 [4] it was under 70%. Also, the inhibition constant (Ki) on Cannabinoid receptor 1 [3] (read-out: Ki) was 1190 nM; at Cannabinoid receptor 2 [5] (read-out: Ki), 2550 nM. The Activity entry with Mus musculus [7] is “Toxic”.

Turning to `Cc1ccc(-c2cc(S(=O)(=O)NC3CC(C)CCC3C(C)C)nnc2-c2ccc(C)cc2)cc1` (centres undefined), the inhibition was over 70% on Cannabinoid receptor 1 [2] and under 70% at Cannabinoid receptor 2 [4]. Also, the results for the Ki at Cannabinoid receptor 1 [3] (read-out: Ki) and on Cannabinoid receptor 2 [5] (read-out: Ki) were over 10000 nM and over 40000 nM, respectively.

As to `Cc1ccc(-c2cc(SNCCN3CCOCC3)nnc2-c2ccc(C)cc2)cc1`, the inhibition at Cannabinoid receptor 1 [2] is over 70%; at Cannabinoid receptor 2 [4], under 70%. The Ki on Cannabinoid receptor 2 [5] (read-out: Ki) is over 40000 nM.

On to `Cc1ccc(-c2cc(S(=O)(=O)NC3CCCC3)nnc2-c2ccc(C)cc2)cc1`, for which the inhibition at Cannabinoid receptor 1 [2] is over 70%; at Cannabinoid receptor 2 [4] it was under 70%. Besides, the Ki at Cannabinoid receptor 1 [3] (read-out: Ki) was 1460 nM; on Cannabinoid receptor 2 [5] (read-out: Ki), over 40000 nM.

Consider `Cc1ccc(-c2cc(S(=O)(=O)NC3CC4CCC3(C)C4(C)C)nnc2-c2ccc(C)cc2)cc1` (centres undefined), for which the inhibition at Cannabinoid receptor 1 [2] was over 70%; on Cannabinoid receptor 2 [4], under 70%. Besides, the Ki at Cannabinoid receptor 1 [3] (read-out: Ki) is 1290 nM; on Cannabinoid receptor 2 [5] (read-out: Ki), over 40000 nM.

For the molecule `Cc1ccc(-c2cc(SNC3CC4CC(C3C)C4(C)C)nnc2-c2ccc(C)cc2)cc1` (centres undefined), the inhibition at Cannabinoid receptor 1 [2] was over 70%; on Cannabinoid receptor 2 [4], under 70%. Moreover, the inhibition constant (Ki) was 75.5 nM on Cannabinoid receptor 1 [3] (read-out: Ki) and over 40000 nM at Cannabinoid receptor 2 [5] (read-out: Ki). Besides, the 50% inhibitory concentration (IC50) at Cannabinoid receptor 1 [6] amounted to 182 nM. For the same molecule, the result in the data set on Mus musculus [8] was inactive.

As for `Cc1ccc(-c2cc(S(=O)(=O)NCC3CCC4CC3C4(C)C)nnc2-c2ccc(C)cc2)cc1` (centres undefined), the inhibition was over 70% on Cannabinoid receptor 1 [2] and under 70% on Cannabinoid receptor 2 [4]. Besides, the results for the Ki at Cannabinoid receptor 1 [3] (read-out: Ki) and on Cannabinoid receptor 2 [5] (read-out: Ki) were over 10000 nM and over 40000 nM, respectively.

Turning to `Cc1ccc(-c2cc(SNC3C4(C)CCC(C4)C3(C)C)nnc2-c2ccc(C)cc2)cc1` (centres undefined), the inhibition on Cannabinoid receptor 1 [2] is over 70%; at Cannabinoid receptor 2 [4] it was under 70%. In addition, the Ki on Cannabinoid receptor 1 [3] (read-out: Ki) was 247 nM; on Cannabinoid receptor 2 [5] (read-out: Ki), over 40000 nM.

Consider `Cc1ccc(-c2cc(SNCC3CCC4CC3C4(C)C)nnc2-c2ccc(C)cc2)cc1` (centres undefined), for which the inhibition on Cannabinoid receptor 1 [2] is over 70%; at Cannabinoid receptor 2 [4], under 70%. Also, the figures for the inhibitory constant (Ki) on Cannabinoid receptor 1 [3] (read-out: Ki) and on Cannabinoid receptor 2 [5] (read-out: Ki) were 1250 nM and over 40000 nM, respectively.

Take `Cc1ccc(-c2cc(SNC3CC4CCC3(C)C4(C)C)nnc2-c2ccc(C)cc2)cc1` (centres undefined): the inhibition was over 70% on Cannabinoid receptor 1 [2] and under 70% on Cannabinoid receptor 2 [4]. Moreover, the values for the Ki at Cannabinoid receptor 1 [3] (read-out: Ki) and at Cannabinoid receptor 2 [5] (read-out: Ki) were 44.6 nM and over 40000 nM, respectively. The IC50 at Cannabinoid receptor 1 [6] amounted to 249 nM.

`Cc1ccc(-c2cc(SNC3CCCCC3)nnc2-c2ccc(C)cc2)cc1`: the inhibition constant (Ki) entry at Cannabinoid receptor 1 [3] and at Cannabinoid receptor 2 [5] was “Nd(Insoluble)” each time.

Source of the values: ChEMBL document CHEMBL4184183, “Novel sulfenamides and sulfonamides based on pyridazinone and pyridazine scaffolds as CB1 receptor ligand antagonists” (Bioorg Med Chem, 2018).
